Data published in ChEMBL document CHEMBL1135681, “Syntheses and structure-activity relationships of nonnatural beta-C-nucleoside 5'-triphosphates bearing an aromatic nucleobase with phenolic hydroxy groups: inhibitory activities against DNA polymerases” (J Med Chem, 2002).

Experiments:
Nucleic Acid [1] = assay: Inhibitory activity against Pfu DNA polymerase.; assay type: nucleic-acid assay, Pyrococcus furiosus
How it was run: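 Native Pfu polymerase (Pyrococcus furiosus) in native Pfu buffer, 2 mM Mg2+, 0.2 mM each dNTP, with various concentrations of nonnatural triphosphate. Cycling: 95 °C 5 min; 30 cycles of 95 °C 30 s, 50 °C 30 s, 72 °C 60 s; final 72 °C 5 min. PCR bands quantified by phosphorimager; IC50 at 50% inhibition; average of two independent runs.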

[2] = Inhibitory activity against Ex Taq DNA polymerase; assay type: nucleic-acid assay, Thermus aquaticus
How it was run: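 PCR inhibition assay in 1× Ex Taq buffer, 2 mM Mg2+, 0.2 mM each dNTP, with various concentrations of nonnatural triphosphate added. Cycling: 95 °C 5 min; 30 cycles of 95 °C 30 s, 50 °C 30 s, 72 °C 60 s; final 72 °C 5 min. Product bands quantified by phosphorimager; IC50 taken as concentration giving 50% inhibition of amplification; mean of two independent experiments.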

[3] = target: Pyrobest DNA polymerase (Pyrococcus sp.); assay: Inhibitory activity against Pyrobest DNA polymerase.
Nucleic Acid [4] = assay: Inhibitory activity against LA-Taq DNA polymerase; assay type: nucleic-acid assay, Thermus aquaticus
How it was run: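 LA-Taq PCR in 1× LA-Taq buffer with 2.5 mM Mg2+ and 0.2 mM each dNTP, plus graded levels of nonnatural triphosphate. Cycling: 95 °C 5 min; 30 cycles of 95 °C 30 s, 50 °C 30 s, 72 °C 60 s; final 72 °C 5 min. Amplified bands measured by phosphorimager; concentration for 50% inhibition determined; two independent experiments averaged.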

Nucleic Acid [5] = assay: Inhibitory activity against Z-Taq DNA polymerase; assay type: nucleic-acid assay, Thermus aquaticus
How it was run: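 Z-Taq amplification in 1× Z-Taq buffer, 3 mM Mg2+, 0.2 mM each dNTP, with various nonnatural triphosphate concentrations. Cycling: 95 °C 5 min; 25 cycles of 95 °C 30 s, 50 °C 30 s, 72 °C 30 s; final 72 °C 5 min. Phosphorimager quantitation of product bands; IC50 as 50% inhibition concentration; mean of two independent experiments.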

IC50 (Nucleic Acid [1])	IC50 [2]	IC50 [3]	IC50 (Nucleic Acid [4])	IC50 (Nucleic Acid [5])	SMILES
900 µM	1600 µM	1500 µM	3700 µM	3700 µM	O=P(O)(O)OP(=O)(O)OP(=O)(O)OCC1O[C@@H](c2ccc(O)cc2)CC1O (stereo not given in full)
200 µM	30 µM	500 µM	700 µM	300 µM	O=P(O)(O)OP(=O)(O)OP(=O)(O)OCC1O[C@@H](c2ccc(O)c(O)c2)CC1O (stereo not given in full)
> 16000 µM	> 16000 µM	> 16000 µM	> 16000 µM	> 16000 µM	O=P(O)(O)OP(=O)(O)OP(=O)(O)OCC1O[C@@H](c2ccccc2)CC1O (stereo not given in full)
800 µM	1700 µM	1400 µM	2400 µM	3100 µM	O=P(O)(O)OP(=O)(O)OP(=O)(O)OCC1O[C@@H](c2ccccc2O)CC1O (stereo not given in full)
900 µM	1900 µM	2700 µM	3100 µM	6200 µM	O=P(O)(O)OP(=O)(O)OP(=O)(O)OCC1O[C@@H](c2cccc(O)c2)CC1O (stereo not given in full)
